Activity calls are given as the source filed them. The rule behind the calls is not given here.
Key:
[1] = tested on: Rattus norvegicus; assay: Antiobesity activity in high fat diet-induced obese Sprague-Dawley rat assessed as reduction of body weight at 10 mg/kg, po qd for 7 days relative to control; type: functional; set-up: scale not given: the % may be the effect or the level left
Summary of the method: (§1)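 Seven-day rat study: once-daily oral dosing at 3, 10 or 30 mg/kg, with 1, 3 and 100 mg/kg also used for one series. Compounds were given as spray-dried dispersions in hydroxypropylmethylcellulose acetate succinate. Food intake, body weight, liver TG and serum ALT were measured against vehicle. Systemic exposure was reported as AUC (ng h/mL). Significance versus vehicle was set at P ≤ 0.05.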

[2] = tested on: Rattus norvegicus; assay: Antiobesity activity in high fat diet-induced obese Sprague-Dawley rat assessed as reduction in body weight at 10 mg/kg, po administered with 25% SDD formulation daily for 3 days relative to dirlotapide; type: functional; set-up: scale not given: the % may be the effect or the level left
[3] = tested on: Rattus norvegicus; assay: Drug metabolism in rat assessed as formation of 2-(4'-tert-butylbiphenyl-2-ylcarboxamido)-N-(2-(methylamino)-2-oxo-1-phenylethyl)quinoline-6-carboxamide at 30 mg/kg, po administered as single dose; type: ADME, organism-based; set-up: dose 30 mg/kg, route oral; conditions: in vivo
[4] = tested on: Rattus norvegicus; assay: Antiobesity activity in high fat diet-induced obese Sprague-Dawley rat assessed as reduction of food intake at 30 mg/kg, po administered daily for 3 days relative to control; type: functional; set-up: scale not given: the % may be the effect or the level left
Summary of the method: (§2)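 Male Sprague–Dawley rats (~300 g, n = 5 per group) were acclimatized for seven days to a high-fat diet (45% kcal from fat). They received three consecutive daily oral gavage doses 1.5 h before the dark cycle. Vehicle was SEDDS:H2O 10:90, with SEDDS made of Miglyol 812 10%, triacetin 30%, polysorbate 80 20% and Capmul MCM 30%. Food intake was recorded during dosing, and liver TG was measured afterwards, both against vehicle.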

[5] = tested on: Rattus norvegicus; assay: Antiobesity activity in po dosed high fat diet-induced obese Sprague-Dawley rat assessed as reduction of reduction of triglyceride accumulation in liver administered daily for 3 days; type: functional; conditions: 72 h, read-out: MED
Summary of the method: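 Male Sprague–Dawley rats (about 300 g; n = 5 per group) were acclimatized for seven days to a high-fat diet (45% kcal from fat). They received three consecutive daily oral gavage doses in SEDDS:H₂O 10:90 vehicle 1.5 h before the dark cycle. Food intake was recorded, and liver TG was then measured against the vehicle group.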

[6] = tested on: Rattus norvegicus; assay: Antiobesity activity in high fat diet-induced obese Sprague-Dawley rat assessed as reduction of food intake at 3 mg/kg, po administered daily for 3 days relative to dirlotapide; type: functional; set-up: scale not given: the % may be the effect or the level left; summary of the method: as §2
[7] = AUC in high fat diet-induced obese Sprague-Dawley rat at 30 mg/kg, po qd for 7 days; type: ADME, organism-based; set-up: dose 30 mg/kg, route oral; conditions: plasma; summary of the method: as §1
[8] = tested on: Rattus norvegicus; assay: Antiobesity activity in high fat diet-induced obese Sprague-Dawley rat assessed as reduction of food intake at 30 mg/kg, po qd for 7 days relative to control; type: functional; set-up: scale not given: the % may be the effect or the level left; summary of the method: as §1
[9] = tested on: Rattus norvegicus; assay: Antiobesity activity in high fat diet-induced obese Sprague-Dawley rat assessed as reduction in body weight at 10 mg/kg, po administered daily for 3 days relative to dirlotapide; type: functional; set-up: scale not given: the % may be the effect or the level left
[10] = tested on: Rattus norvegicus; assay: Antiobesity activity in po dosed high fat diet-induced obese Sprague-Dawley rat assessed as reduction of food intake administered daily for 3 days; type: functional; conditions: 72 h, read-out: MED; summary of the method: as §2
[11] = tested on: Rattus norvegicus; assay: Antiobesity activity in high fat diet-induced obese Sprague-Dawley rat assessed as reduction of food intake at 10 mg/kg, po administered daily for 3 days relative to dirlotapide; type: functional; set-up: scale not given: the % may be the effect or the level left; summary of the method: as §2
[12] = tested on: Rattus norvegicus; assay: Antiobesity activity in high fat diet-induced obese Sprague-Dawley rat assessed as reduction of triglyceride accumulation in liver at 10 mg/kg, po administered daily for 3 days relative to dirlotapide; type: functional; set-up: scale not given: the % may be the effect or the level left; summary of the method: as §2
[13] = tested on: Rattus norvegicus; assay: Antiobesity activity in high fat diet-induced obese Sprague-Dawley rat assessed as reduction in body weight at 3 mg/kg, po administered daily for 3 days relative to dirlotapide; type: functional; set-up: scale not given: the % may be the effect or the level left
[14] = tested on: Rattus norvegicus; assay: Antiobesity activity in high fat diet-induced obese Sprague-Dawley rat assessed as reduction in body weight at 1 mg/kg, po administered daily for 3 days relative to dirlotapide; type: functional; set-up: scale not given: the % may be the effect or the level left
[15] = tested on: Rattus norvegicus; assay: Antiobesity activity in high fat diet-induced obese Sprague-Dawley rat assessed as reduction of food intake at 10 mg/kg, po administered with 25% SDD formulation daily for 3 days relative to dirlotapide; type: functional; set-up: scale not given: the % may be the effect or the level left
Summary of the method: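 Three-day oral dosing study in male Sprague–Dawley rats (~300 g, n = 5 per group) fed a high-fat diet (45% kcal from fat). Animals received daily gavage doses 1.5 h before the dark cycle. Compound was given as a spray-dried dispersion made by spray drying compound with hydroxypropylmethylcellulose acetate succinate. Food intake was recorded during dosing and liver TG measured afterwards, both against vehicle.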

[16] = tested on: Rattus norvegicus; assay: Antiobesity activity in high fat diet-induced obese Sprague-Dawley rat assessed as reduction of food intake at 100 mg/kg, po administered daily for 3 days relative to control; type: functional; set-up: scale not given: the % may be the effect or the level left; summary of the method: as §2
[17] = tested on: Rattus norvegicus; assay: Antiobesity activity in high fat diet-induced obese Sprague-Dawley rat assessed as reduction in body weight at 100 mg/kg, po administered daily for 3 days relative to control; type: functional; set-up: scale not given: the % may be the effect or the level left
[18] = tested on: Rattus norvegicus; assay: Toxicity in high fat diet-induced obese Sprague-Dawley rat assessed as change in serum ALT level at 30 mg/kg, po qd for 7 days relative to control; type: organism-based; set-up: dose 30 mg/kg, route oral; conditions: in vivo, 168 h
Summary of the method: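 Seven-day study in high-fat-diet rats. Compound was given once daily by mouth as a spray-dried dispersion, with vehicle controls. Serum ALT was measured alongside food intake, body weight, liver TG and systemic exposure (AUC). ALT is expressed as % change versus vehicle, with significance set at P ≤ 0.05.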

[19] = tested on: Rattus norvegicus; assay: Antiobesity activity in high fat diet-induced obese Sprague-Dawley rat assessed as reduction in body weight at 100 mg/kg, po administered daily for 3 days relative to dirlotapide; type: functional; set-up: scale not given: the % may be the effect or the level left
[20] = tested on: Rattus norvegicus; assay: Antiobesity activity in high fat diet-induced obese Sprague-Dawley rat assessed as reduction of triglyceride accumulation in liver at 30 mg/kg, po qd for 7 days relative to control; type: functional; set-up: scale not given: the % may be the effect or the level left; summary of the method: as §1
[21] = tested on: Rattus norvegicus; assay: Antiobesity activity in high fat diet-induced obese Sprague-Dawley rat assessed as reduction of body weight at 30 mg/kg, po qd for 7 days; type: functional; set-up: scale not given: the % may be the effect or the level left; summary of the method: as §1
[22] = tested on: Rattus norvegicus; assay: Drug metabolism in rat assessed as formation of 2-(2'-(6-(2-((4-fluorobenzyl)(methyl)amino)-2-oxo-1-phenylethylcarbamoyl)quinolin-2-ylcarbamoyl)biphenyl-4-yl)-2-methylpropanoic acid at 30 mg/kg, po administered as single dose; type: ADME, organism-based; set-up: dose 30 mg/kg, route oral; conditions: in vivo
[23] = tested on: Rattus norvegicus; assay: Antiobesity activity in high fat diet-induced obese Sprague-Dawley rat assessed as triglyceride accumulation in liver at 1 mg/kg, po administered daily for 3 days relative to control; type: functional, organism-based; set-up: dose 1 mg/kg; summary of the method: as §2
[24] = AUC in high fat diet-induced obese Sprague-Dawley rat at 10 mg/kg, po qd for 7 days; type: ADME, organism-based; set-up: dose 10 mg/kg, route oral; conditions: plasma; summary of the method: as §1
[25] = tested on: Rattus norvegicus; assay: Antiobesity activity in high fat diet-induced obese Sprague-Dawley rat assessed as reduction of triglyceride accumulation in liver at 10 mg/kg, po administered daily for 3 days relative to control; type: functional; summary of the method: as §2
[26] = tested on: Rattus norvegicus; assay: Antiobesity activity in high fat diet-induced obese Sprague-Dawley rat assessed as reduction of triglyceride accumulation in liver at 3 mg/kg, po qd for 7 days relative to control; type: functional; set-up: scale not given: the % may be the effect or the level left; summary of the method: as §1
[27] = tested on: Rattus norvegicus; assay: Antiobesity activity in high fat diet-induced obese Sprague-Dawley rat assessed as triglyceride accumulation in liver at 30 mg/kg, po administered daily for 3 days relative to control; type: functional; summary of the method: as §2
[28] = tested on: Rattus norvegicus; assay: Antiobesity activity in high fat diet-induced obese Sprague-Dawley rat assessed as reduction in body weight at 30 mg/kg, po administered daily for 3 days relative to dirlotapide; type: functional; set-up: scale not given: the % may be the effect or the level left
[29] = Oral bioavailability in rat at 30 mg/kg; type: ADME, organism-based; conditions: in vivo
[30] = tested on: Rattus norvegicus; assay: Antiobesity activity in high fat diet-induced obese Sprague-Dawley rat assessed as reduction in body weight at 3 mg/kg, po administered daily for 3 days relative to control; type: functional; set-up: scale not given: the % may be the effect or the level left

SMILES: CN(Cc1ccc(F)cc1)C(=O)[C@@H](NC(=O)c1ccc2nc(NC(=O)c3ccccc3-c3ccc(C(C)(C)C)cc3)ccc2c1)c1ccccc1
- Activity [1]: 255%
- Activity [2]: 32%
- Drug metabolism [3]: Active
- Activity [4]: 41%
- minimal effective dose [5]: 3 mg/kg
- Activity [6]: 6%
- AUC at 168 h [7]: 65 ng·h/mL
- Activity [8]: 48%
- Activity [9]: 97%
- minimal effective dose [10]: 3 mg/kg
- Activity [11]: 46%
- Activity [12]: 120%
- Activity [13]: 10%
- Activity [14]: 25%
- Activity [15]: 8%
- Activity [16]: 47%
- Activity [17]: 107%
- Activity [18]: 237%
- Activity [19]: 75%
- Activity [20]: 212%
- Activity [21]: 220%
- Drug metabolism [22]: Active
- Activity [23]: inactive
- AUC at 168 h [24]: 42 ng·h/mL
- Activity [25]: inactive
- Activity [26]: 43%
- Activity [27]: 102%
- Activity [28]: 75%
- bioavailability [29]: < 3%
- Activity [30]: 67%

From ChEMBL document CHEMBL2146366, “Discovery of microsomal triglyceride transfer protein (MTP) inhibitors with potential for decreased active metabolite load compared to dirlotapide” (Bioorg Med Chem Lett, 2011)
